Reference: article PMC7305985 (Molecular cell, 2020)

What was measured:
[1] = tested on: KAP1 target genes in shKAP1 HCT116 cells; test: Reconstitution assay, RT-qPCR of KAP1 target genes; format: cell-based; settings: shKAP1 HCT116, 48 hr; relative to shNT+GFP, normalized to RPL19, n=3; Figure 5H
mono-nucleosomes = test: Nucleosome binding assay; set-up: species or system Human; settings: relative to WT KAP1; overnight 4°C, pH 7.5; Figure 5E
In short: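 GST-tagged protein, expressed in bacteria (0.1 mM IPTG, 3 hr, 37°C), was used at 2 µg with 2 µg recombinant biotinylated mono-nucleosomes. Pulldown was on StrepTactin agarose for 1 hr, with 4 washes and boiling elution. 5% input and 20% eluate were blotted with anti-GST 1:5000.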

[2] = tested on: KAP1 target gene promoters; test: FLAG ChIP-qPCR of reconstituted KAP1 proteins; format: cell-based; settings: shKAP1 HCT116, FLAG ChIP-qPCR, % Input, n=3; Figures 5I, 6F
In short: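 Epitope-tagged KAP1 was re-expressed in shKAP1 HCT116 cells by 1 µg plasmid transfection over 48 hr. Anti-FLAG ChIP used 0.5% formaldehyde crosslinking (10 min) and 150 mM glycine quench. Beads were washed 4 times with each of RIPA, low-salt, high-salt, LiCl and TE buffers. Elution was 30 min at 65°C, de-crosslinking 4 hr at 65°C with proteinase K, and read-out was qPCR.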

Molecule	restoration of KAP1 target gene expression (WT and point mutants) [1]	reduction of KAP1's ability to interact with mono-nucleosomes (mono-nucleosomes)	localization to KAP1 target gene promoters [2]
E662/3A: KAP1 PHD point mutant E662/E663 to A; GST-PHD-BD or FLAG-tagged KAP1 (protein, left off: GST, N-terminal, kept) PGGGPGTLDDSATICRVCQKPGDLVMCNQCEFCFHLDCHLPALQDVPGAAWSCSLCHVLPDLKEEDGSLSLDGADSTGVVAKLSPANQRKCERVLLALFCHEPCRPLHQLATDSTFSLDQPGGTLDLTLIRARLQEKLSPPYSSPQEFAQDVGRMFKQFNKLTEDKADVQSIIGLQRFFETRMNEAFGDTKFSAVLVEPPPMSLPGAGLSSQELSGGPGDGP	but not E662/3A, restored KAP1 target gene expression	~ 80%	but not E662/3A, localized to all tested gene promoters
L637A: control mutation L637 in flexible loop between the PHD and BD (protein, left off: GST, N-terminal, kept) PGGGPGTLDDSATICRVCQKPGDAVMCNQCEFCFHLDCHLPALQDVPGEEWSCSLCHVLPDLKEEDGSLSLDGADSTGVVAKLSPANQRKCERVLLALFCHEPCRPLHQLATDSTFSLDQPGGTLDLTLIRARLQEKLSPPYSSPQEFAQDVGRMFKQFNKLTEDKADVQSIIGLQRFFETRMNEAFGDTKFSAVLVEPPPMSLPGAGLSSQELSGGPGDGP	restored KAP1 target gene expression	–	localized to all tested gene promoters
